The species named for experiment [1] is Cavia porcellus. Kind of experiment: Inotropic activity on cardiac frequency on spontaneously beating guinea pig right atria, (from basal frequency). Type of experiment: functional, Heart. In a few lines: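 Isolated guinea pig right atrium, beating spontaneously, in oxygenated (95% O2/5% CO2) Tyrode-type solution at 34 °C. Resting tension 1 g, 60 min equilibration. Rate recorded isometrically via force transducer. Cumulative concentrations 10^-7 to 5×10^-4 M added at 30 min intervals, from DMSO stock (1% DMSO final in bath). Expressed as % of pre-drug control. Mean of at least five experiments.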

For experiment [2], the species on record is Cavia porcellus. Put plainly: Inotropic activity on electrically driven isolated Guinea pig atria. Type of experiment: functional. In a few lines: (§1)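 Isolated guinea pig left atrium paced at 1 Hz via bipolar platinum electrodes (1 ms pulses, twice threshold voltage), in oxygenated (95% O2/5% CO2) Tyrode-type solution at 34 °C. Resting tension 1 g, 60 min equilibration. Isometric contraction amplitude measured. Cumulative 10^-7 to 5×10^-4 M at 30 min intervals, 1% DMSO final. Expressed as % of pre-drug control. Mean of at least five experiments.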

The species entered for experiment [3] is Cavia porcellus. Kind of experiment: Inotropic activity on electrically driven isolated Guinea pig left atria, (from basal force). Type of experiment: functional. In a few lines: as §1
[4] abbreviates: Cavia porcellus, Heart, read-out: Emax.
[5] abbreviates: Cavia porcellus, read-out: Emax.

The structures appear in SMILES notation.

A word on the Emax: it is the greatest response seen or fitted, relative to the assay's reference. As for `C[C@]12CC/C(=N\N=C(N)N)C=C1CC[C@@H]2CO`, the values for the Emax in the experiment filed under Cavia porcellus [1] (setting [4]) and in the experiment filed under Cavia porcellus [3] (setting [5]) were 22% and -47%, respectively. In addition, in the experiment listed under Cavia porcellus [2], the “concentration at Emax” value was 0.3 mM.

Take `COC(=O)/C=C\[C@H]1CCC2=C/C(=N/N=C(N)N)CC[C@@]21C`: the Emax in the experiment listed under Cavia porcellus [1] (setting [4]) is -54%; in the experiment filed under Cavia porcellus [3] (setting [5]), -76%. In the experiment listed under Cavia porcellus [2], the “concentration at Emax” value stood at 0.3 mM.

Take `C[C@]12CC/C(=N\N=C(N)N)C=C1CC[C@@H]2/C=C/[N+](=O)[O-]`: the Emax was -1.7% in the experiment listed under Cavia porcellus [1] (setting [4]) and 128% in the experiment listed under Cavia porcellus [3] (setting [5]). In the experiment filed under Cavia porcellus [2], the “concentration at Emax” value was 0.3 mM.

As for `C[C@]12CC/C(=N\N=C(N)N)C[C@@]1(O)CC[C@@H]2/C=N/N=C(N)N`, the Emax in the experiment filed under Cavia porcellus [1] (setting [4]) was -15%; in the experiment listed under Cavia porcellus [3] (setting [5]), -59%. In addition, the “concentration at Emax” value in the experiment listed under Cavia porcellus [2] turned out to be 0.3 mM.

In the case of `COC(=O)/C=C/[C@H]1CCC2=C(C)/C(=N/N=C(N)N)CC[C@@]21C`, the Emax in the experiment listed under Cavia porcellus [1] (setting [4]) is -0.2%; in the experiment listed under Cavia porcellus [3] (setting [5]), -41%. Moreover, the “concentration at Emax” value in the experiment filed under Cavia porcellus [2] was found to be 0.3 mM.

For the molecule `C[C@]12CC/C(=N\N=C(N)N)C=C1CC[C@@H]2CN1C(=O)c2ccccc2C1=O`, the Emax is -18% in the experiment filed under Cavia porcellus [1] (setting [4]) and 86% in the experiment listed under Cavia porcellus [3] (setting [5]). The “concentration at Emax” value in the experiment filed under Cavia porcellus [2] turned out to be 0.1 mM.

Turning to `CC1=C2CC[C@@H](/C=N/N=C(N)N)[C@@]2(C)CC/C1=N\N=C(N)N`, the Emax in the experiment filed under Cavia porcellus [1] (setting [4]) came out at 33.7%; in the experiment filed under Cavia porcellus [3] (setting [5]) it was 129%. In addition, the “concentration at Emax” value in the experiment filed under Cavia porcellus [2] is 0.3 mM.

`C[C@]12CC/C(=N\N=C(N)N)C=C1CC[C@@H]2CN`: the Emax in the experiment filed under Cavia porcellus [1] (setting [4]) is -16%; in the experiment filed under Cavia porcellus [3] (setting [5]), 46%. The “concentration at Emax” value in the experiment filed under Cavia porcellus [2] is recorded as 0.3 mM.

With `CC1=C2CC[C@H](/C=N/N=C(N)N)[C@@]2(C)CC/C1=N\N=C(N)N`, the Emax in the experiment listed under Cavia porcellus [1] (setting [4]) was found to be 4.2%; in the experiment listed under Cavia porcellus [3] (setting [5]), 108%. The “concentration at Emax” value in the experiment listed under Cavia porcellus [2] is reported as 0.3 mM.

Turning to `COC(=O)/C=C/[C@H]1CCC2=C/C(=N/N=C(N)N)CC[C@@]21C`, the Emax in the experiment listed under Cavia porcellus [1] (setting [4]) is 13.2%; in the experiment filed under Cavia porcellus [3] (setting [5]) it was -67%. Further, in the experiment listed under Cavia porcellus [2], the “concentration at Emax” value came to 0.3 mM.

For the molecule `C[C@]12CC/C(=N\N=C(N)N)C=C1CC[C@@H]2/C=N/N=C(N)N` (stereo in doubt; 3), the Emax is listed as -5.4% in the experiment filed under Cavia porcellus [1] and 132% in the experiment listed under Cavia porcellus [3].

`C[C@]12CC/C(=N\N=C(N)N)C=C1CC[C@@H]2/C=N/N=C(N)N` (stereo in doubt; 30): the figures for the Emax in the experiment listed under Cavia porcellus [1] and in the experiment filed under Cavia porcellus [3] were -5.1% and 170%, respectively. Further, the “concentration at Emax” value in the experiment listed under Cavia porcellus [2] came to 0.3 mM.

On to `C[C@H]1O[C@@H](O[C@H]2[C@@H](O)C[C@H](O[C@H]3[C@@H](O)C[C@H](O[C@H]4CC[C@@]5(C)[C@H](CC[C@@H]6[C@@H]5C[C@@H](O)[C@]5(C)[C@@H](C7=CC(=O)OC7)CC[C@]65O)C4)O[C@@H]3C)O[C@@H]2C)C[C@H](O)[C@@H]1O` [DIGOXIN], for which the results for the Emax in the experiment listed under Cavia porcellus [1] (setting [4]) and in the experiment listed under Cavia porcellus [3] (setting [5]) were -28.3% and 103%, respectively. In addition, in the experiment filed under Cavia porcellus [2], the “concentration at Emax” value amounted to 0.001 mM.

For `C[C@]12CC[C@H]3[C@@H](CC[C@]4(O)C[C@@H](O)CC[C@]34C=O)[C@@]1(O)CC[C@@H]2C1=CC(=O)OC1` [STROPHANTHIDIN], the Emax in the experiment filed under Cavia porcellus [1] (setting [4]) was 80.4%; in the experiment filed under Cavia porcellus [3] (setting [5]) it was 122%. In addition, the “concentration at Emax” value in the experiment filed under Cavia porcellus [2] was 0.001 mM.
